This is an account of results in ChEMBL document CHEMBL5712906, “Discovery of a novel long noncoding RNA overlapping the LCK gene that regulates prostate cancer cell growth” (2019).

The target in assay [1] is Histone acetyltransferase p300 (Homo sapiens) (UniProt Q09472). Briefly: Inhibition of p300 in human LNCaP C4-2 cells assessed as reduction in R1881-induced increase in PSA expression at 0.3 uM measured after 24 hrs by qPCR analysis. It counts as cell-based. The procedure, abridged: (§1)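 Cells seeded 48 h in their usual growth medium, then given 1 nM R1881 with or without 0.3 μM inhibitor. RNA harvested 24 h after treatment; transcripts quantified by qPCR. HULLK measured with two independent LCK primer pairs (exon 13 or 3′UTR). PSA and TMPRSS2 transcripts serve as checks that p300 inhibition worked. n = 3.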
On the technique in general: Real-time PCR tracks product formation cycle by cycle.

For assay [2] the target is unchanged. Briefly: Inhibition of p300 in human LNCaP C4-2 cells assessed as reduction in R1881-induced increase in TMPRSS2 expression at 0.3 uM measured after 24 hrs by qPCR analysis. The format is cell-based. The essentials: as §1
Assay [3] shares this target. In words: Inhibition of p300 in human LNCaP cells assessed as effect on HULLK expression at 0.3 uM measured after 24 hrs by qpCR analysis. The format is cell-based. The procedure, abridged:
as §1

For assay [4] the target is unchanged. Briefly: Inhibition of p300 in human LNCaP C4-2 cells assessed as effect on HULLK expression at 0.3 uM measured after 24 hrs by qpCR analysis. It counts as cell-based. The procedure, abridged: as §1
Assay [5] has the same target. In words: Inhibition of p300 in human LNCaP cells assessed as reduction in R1881-induced increase in PSA expression at 0.3 uM measured after 24 hrs by qPCR analysis. It counts as cell-based. The essentials: as §1
The target is the same in assay [6]. Briefly: Inhibition of p300 in human LNCaP cells assessed as reduction in R1881-induced increase in HULLK expression at 0.3 uM measured after 24 hrs by qPCR analysis. It counts as cell-based. The procedure, abridged:
as §1

For assay [7] the target is unchanged. In words: Inhibition of p300 in human LNCaP cells assessed as reduction in R1881-induced increase in TMPRSS2 expression at 0.3 uM measured after 24 hrs by qPCR analysis. The format is cell-based. The procedure, abridged: as §1
Assay [8] shares this target. Briefly: Inhibition of p300 in human LNCaP C4-2 cells assessed as reduction in R1881-induced increase in HULLK expression at 0.3 uM measured after 24 hrs by qPCR analysis. It counts as cell-based. The essentials:
as §1

A further assay deals with LNCaP. Briefly: Reduction in R1881-induced increase in LCK 3'-UTR expression in human LNCaP cells at 10 uM measured after 24 hrs by qPCR analysis. It counts as functional, cell-based. The essentials: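 Cells seeded for 48 h, then exposed to 1 nM R1881 with or without 10 μM enzalutamide. RNA harvested 24 h after treatment. LCK transcript measured by qPCR with primers in the 3′UTR. n = 3.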

The source made the active and inactive calls. The calls are words filed in the database; no cut-off is given here.

Histone acetyltransferase p300 (Homo sapiens), sequence (Q09472 whole entry): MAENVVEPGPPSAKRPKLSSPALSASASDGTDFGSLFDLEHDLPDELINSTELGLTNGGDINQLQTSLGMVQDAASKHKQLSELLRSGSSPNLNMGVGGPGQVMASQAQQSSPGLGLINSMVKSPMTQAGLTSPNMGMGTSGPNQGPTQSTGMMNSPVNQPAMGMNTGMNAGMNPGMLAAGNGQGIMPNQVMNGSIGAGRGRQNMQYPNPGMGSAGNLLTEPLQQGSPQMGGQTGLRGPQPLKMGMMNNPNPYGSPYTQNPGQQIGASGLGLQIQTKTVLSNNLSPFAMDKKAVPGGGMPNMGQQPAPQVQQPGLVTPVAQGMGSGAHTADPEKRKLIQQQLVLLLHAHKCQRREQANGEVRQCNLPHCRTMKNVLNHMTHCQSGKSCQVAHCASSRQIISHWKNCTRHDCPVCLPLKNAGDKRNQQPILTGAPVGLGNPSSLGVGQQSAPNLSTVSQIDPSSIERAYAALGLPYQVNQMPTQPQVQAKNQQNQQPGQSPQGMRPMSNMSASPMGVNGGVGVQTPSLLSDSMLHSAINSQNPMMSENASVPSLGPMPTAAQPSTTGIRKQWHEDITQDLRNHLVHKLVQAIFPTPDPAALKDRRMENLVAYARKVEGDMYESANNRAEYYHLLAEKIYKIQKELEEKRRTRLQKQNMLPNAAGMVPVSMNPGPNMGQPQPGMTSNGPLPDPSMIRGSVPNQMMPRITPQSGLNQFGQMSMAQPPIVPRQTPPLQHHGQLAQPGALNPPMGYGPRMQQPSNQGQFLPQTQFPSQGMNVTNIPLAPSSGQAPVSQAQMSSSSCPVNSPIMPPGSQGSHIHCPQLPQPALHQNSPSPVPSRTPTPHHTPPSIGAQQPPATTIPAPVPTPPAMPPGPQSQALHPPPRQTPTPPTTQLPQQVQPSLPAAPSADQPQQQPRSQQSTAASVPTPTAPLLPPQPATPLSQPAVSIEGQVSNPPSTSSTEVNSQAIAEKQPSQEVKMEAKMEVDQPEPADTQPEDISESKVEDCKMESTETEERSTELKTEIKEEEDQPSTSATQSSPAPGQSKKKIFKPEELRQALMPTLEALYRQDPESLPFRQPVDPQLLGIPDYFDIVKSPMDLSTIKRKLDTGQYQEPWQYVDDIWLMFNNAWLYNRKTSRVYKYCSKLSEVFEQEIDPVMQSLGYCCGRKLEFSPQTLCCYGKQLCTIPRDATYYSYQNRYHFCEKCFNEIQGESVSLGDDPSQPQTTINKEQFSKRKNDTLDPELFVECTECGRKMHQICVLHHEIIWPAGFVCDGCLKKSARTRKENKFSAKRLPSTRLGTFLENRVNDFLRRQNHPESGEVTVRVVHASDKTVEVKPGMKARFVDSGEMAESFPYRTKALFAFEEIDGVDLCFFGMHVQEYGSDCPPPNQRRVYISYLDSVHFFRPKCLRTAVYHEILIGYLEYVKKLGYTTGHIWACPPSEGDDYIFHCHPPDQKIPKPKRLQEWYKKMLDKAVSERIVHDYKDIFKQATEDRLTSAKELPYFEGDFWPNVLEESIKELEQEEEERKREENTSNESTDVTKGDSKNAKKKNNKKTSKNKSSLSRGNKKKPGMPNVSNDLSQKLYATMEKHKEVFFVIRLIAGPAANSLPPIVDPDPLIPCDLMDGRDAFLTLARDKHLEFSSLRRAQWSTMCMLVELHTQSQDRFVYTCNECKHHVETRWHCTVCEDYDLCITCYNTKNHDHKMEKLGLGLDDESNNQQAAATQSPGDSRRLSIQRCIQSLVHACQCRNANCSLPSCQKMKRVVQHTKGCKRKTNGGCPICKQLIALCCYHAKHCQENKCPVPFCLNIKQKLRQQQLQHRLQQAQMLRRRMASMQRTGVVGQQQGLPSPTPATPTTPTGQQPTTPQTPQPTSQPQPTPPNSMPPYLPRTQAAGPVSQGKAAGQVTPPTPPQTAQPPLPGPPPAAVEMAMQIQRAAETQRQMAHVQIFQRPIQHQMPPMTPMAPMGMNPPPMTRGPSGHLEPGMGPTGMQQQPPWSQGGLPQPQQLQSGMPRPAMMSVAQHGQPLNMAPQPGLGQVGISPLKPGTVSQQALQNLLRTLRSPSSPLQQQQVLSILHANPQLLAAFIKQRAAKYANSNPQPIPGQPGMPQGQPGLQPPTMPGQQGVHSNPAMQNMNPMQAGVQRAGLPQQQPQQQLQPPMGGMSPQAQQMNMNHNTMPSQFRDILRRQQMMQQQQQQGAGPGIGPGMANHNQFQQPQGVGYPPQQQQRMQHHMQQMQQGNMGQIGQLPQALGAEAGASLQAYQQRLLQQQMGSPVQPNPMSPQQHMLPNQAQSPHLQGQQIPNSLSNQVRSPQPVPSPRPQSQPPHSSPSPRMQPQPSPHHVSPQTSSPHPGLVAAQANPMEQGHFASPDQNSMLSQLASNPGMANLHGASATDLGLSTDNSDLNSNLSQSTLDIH

As for `CNC(=O)Nc1ccc2c(c1)CC[C@@]21OC(=O)N(CC(=O)N(Cc2ccc(F)cc2)[C@@H](C)C(F)(F)F)C1=O`, the inhibition entry in assay [1], in assay [2], in [5], in [6], in [7] and in assay [8] was “Active” in each case. Moreover, the inhibition result in assay [3] and in assay [4] was “inactive” throughout.
As to `CNC(=O)c1ccc(N2C(=S)N(c3ccc(C#N)c(C(F)(F)F)c3)C(=O)C2(C)C)cc1F`, the outcome in the assay on LNCaP was Active.
